# System: not listed separately
# Test: Solubility of the compound in JP2 solution at 10 mM
# Format: physicochemical
# Settings: not given
# In short: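 The 10 mM DMSO solution of compound was added to JP2 until opalescence appeared.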
row,SMILES,solubility
1,O=C(Nc1ccc2cc(CN3CCCC3)ccc2c1)c1ccc(-c2ccc(F)cc2)cc1,0.11 µg/mL
2,O=C(Nc1ccc2c(c1)CCC(CN1CCCC1)=C2)c1ccc(-c2ccc(F)cc2)cc1,< 0.03 µg/mL

# Target: T1, Melanin-concentrating hormone receptor 1 (Homo sapiens, UniProt Q99705)
# Test: Antagonist activity at human MCHR1 expressed in CHO cells assessed as inhibition of MCH-induced [3H]arachidonic acid release […] by liquid scintillation counting
# Format: functional, cell-based
# Settings: in the assay text read “45 mins” for “16 hrs”
# In short: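 Human MCHR1-CHO cells seeded at 50 000/well, cultured 1 day, then loaded with [3H]arachidonic acid (0.2 μCi/well) for 16 h. Washed with DMEM containing 20 mM HEPES pH 7.4 and 0.2% BSA. Compound preincubated 30 min at 37 °C, MCH added, 45 min incubation, medium radioactivity by liquid scintillation.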
# T1 sequence (Q99705 whole entry): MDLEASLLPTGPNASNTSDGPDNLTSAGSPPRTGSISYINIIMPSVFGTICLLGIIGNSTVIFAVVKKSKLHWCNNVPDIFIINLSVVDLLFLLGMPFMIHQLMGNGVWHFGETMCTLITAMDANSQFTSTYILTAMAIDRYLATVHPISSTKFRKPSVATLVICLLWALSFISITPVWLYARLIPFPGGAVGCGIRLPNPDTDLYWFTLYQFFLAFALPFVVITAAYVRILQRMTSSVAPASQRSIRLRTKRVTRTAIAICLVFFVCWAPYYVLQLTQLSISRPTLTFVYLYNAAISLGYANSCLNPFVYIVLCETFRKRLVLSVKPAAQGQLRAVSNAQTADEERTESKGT
row,SMILES,IC50
1,O=C(Nc1cc2ncc(CN3CCCC3)cc2cc1F)c1ccc(-c2ccc(F)cc2)cc1,8.4 nM
2,Cc1c(NC(=O)c2ccc(-c3ccc(Cl)cc3)cc2)ccc2cc(CN3CCCC3)cnc12,7.6 nM
3,O=C(Nc1ccc2cc(CN3CCCC3)ccc2c1)c1ccc(-c2ccc(F)cc2)cc1,9 nM
4,O=C(Nc1ccc2c(c1)CCC(CN1CCCC1)=C2)c1ccc(-c2ccc(F)cc2)cc1,17 nM

# Target: T2, 5-hydroxytryptamine receptor 2C (Homo sapiens, UniProt P28335)
# T2 sequence (P28335 whole entry): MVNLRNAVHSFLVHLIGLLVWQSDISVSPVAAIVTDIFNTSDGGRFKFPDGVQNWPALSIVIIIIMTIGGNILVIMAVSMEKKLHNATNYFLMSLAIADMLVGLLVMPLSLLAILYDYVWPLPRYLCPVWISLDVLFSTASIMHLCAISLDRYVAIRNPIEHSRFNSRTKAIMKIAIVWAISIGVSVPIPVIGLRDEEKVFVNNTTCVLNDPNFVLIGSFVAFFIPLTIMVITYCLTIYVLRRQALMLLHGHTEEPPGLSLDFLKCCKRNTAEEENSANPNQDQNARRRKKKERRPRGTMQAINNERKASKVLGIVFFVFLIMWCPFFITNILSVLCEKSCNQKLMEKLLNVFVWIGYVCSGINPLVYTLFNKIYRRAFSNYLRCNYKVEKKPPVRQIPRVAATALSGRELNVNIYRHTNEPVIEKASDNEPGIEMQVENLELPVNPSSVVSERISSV
# Test: Displacement of [3H]mesulergine from human 5HT2C receptor expressed in CHO cells after 1 hr by scintillation counting
# Format: cell-based
# Settings: not given
# In short: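 Membranes from CHO cells stably expressing human 5-HT2c incubated 1 h at room temperature with [3H]mesulergine and compound at various concentrations. Terminated by GF/C filtration, filter radioactivity counted by scintillation. IC50 from one experiment in duplicate.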
row,SMILES,IC50
1,O=C(Nc1cc2ncc(CN3CCCC3)cc2cc1F)c1ccc(-c2ccc(F)cc2)cc1,280 nM
2,Cc1c(NC(=O)c2ccc(-c3ccc(Cl)cc3)cc2)ccc2cc(CN3CCCC3)cnc12,> 1000 nM
3,O=C(Nc1ccc2cc(CN3CCCC3)ccc2c1)c1ccc(-c2ccc(F)cc2)cc1,120 nM
4,O=C(Nc1ccc2c(c1)CCC(CN1CCCC1)=C2)c1ccc(-c2ccc(F)cc2)cc1,0.53 nM

# Target: T1, Melanin-concentrating hormone receptor 1
# Test: Displacement of [125I]MCH from human MCHR1 expressed in CHO cells after 1 hr by scintillation counting
# Format: cell-based
# Settings: not given
# In short: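 CHO cell membranes stably expressing human or rat MCHR1 incubated 1 h at room temperature with [125I]MCH(4−19) and compound at various concentrations. Filtration through GF/C glass filters, bound radioactivity counted by scintillation. IC50 from one experiment in duplicate.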
row,SMILES,IC50
1,O=C(Nc1cc2ncc(CN3CCCC3)cc2cc1F)c1ccc(-c2ccc(F)cc2)cc1,1.4 nM
2,Cc1c(NC(=O)c2ccc(-c3ccc(Cl)cc3)cc2)ccc2cc(CN3CCCC3)cnc12,0.36 nM
3,O=C(Nc1ccc2cc(CN3CCCC3)ccc2c1)c1ccc(-c2ccc(F)cc2)cc1,0.76 nM
